The source of these data is ChEMBL document CHEMBL4665815, “Di-bromo-Based Small-Molecule Inhibitors of the PD-1/PD-L1 Immune Checkpoint” (J Med Chem, 2020).

Active and inactive are the calls of the source. The calls are words filed in the database; no cut-off is given here. Where only a bound is given, the exact number is not on record here.

The nature of data set [1]: Binding affinity to human PD1 (34-150 residues) extracellular domain C93S mutant expressed in Escherichia coli BL21 (DE3) incubated for 2 hrs by TR-FRET assay. For orientation: TR-FRET usually uses a lanthanide donor and a delayed reading to cut background.
Data set [2] has as its target Programmed cell death 1 ligand 1 (Homo sapiens) (UniProt Q9NZQ7). Briefly: Binding affinity to human PD-L1 (18 to 134 residues) assessed as induction of protein dimerization by 1H NMR method.
Data set [3] deals with Programmed cell death protein 1/Programmed cell death 1 ligand 1 (Homo sapiens, UniProt Q9NZQ7). Kind of data set: (§1) Inhibition of hPD-1/hPD-L1 immune checkpoint using PD-L1 expressing human aAPCs and PD-1 expressing human Jurkat cells assessed as activation of effector Jurkat T cells incubated for 6 hrs by luciferase reporter gene based immune checkpoint blockade cell-based assay. The gist of the method: (§2)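 CHO-K1 aAPCs expressing hPD-L1 and a TCR ligand were seeded at 10 000/well 17 h ahead. Compounds were serially diluted 2.5-fold in DMSO, then 1000-fold into RPMI with 1% FBS (0.1% DMSO final). Jurkat hPD-1 NFAT-RE luciferase effector cells were added at 20 000/well for 6 h. Bio-Glo luminescence was read as fold induction over DMSO controls. EC50 came from Hill fits with the durvalumab maximum as the ceiling. Mean ± SEM, 4–7 experiments.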
Programmed cell death protein 1/Programmed cell death 1 ligand 1 (Homo sapiens, UniProt Q9NZQ7), sequence (Q15116 whole entry): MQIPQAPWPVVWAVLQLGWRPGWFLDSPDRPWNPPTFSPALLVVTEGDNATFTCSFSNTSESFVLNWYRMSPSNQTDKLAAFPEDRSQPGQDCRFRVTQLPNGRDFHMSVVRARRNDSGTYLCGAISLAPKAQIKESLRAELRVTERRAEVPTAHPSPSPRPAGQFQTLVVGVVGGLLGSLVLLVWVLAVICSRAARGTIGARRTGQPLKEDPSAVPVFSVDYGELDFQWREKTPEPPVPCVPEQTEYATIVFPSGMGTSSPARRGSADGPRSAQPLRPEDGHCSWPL
Programmed cell death protein 1/Programmed cell death 1 ligand 1 (Homo sapiens, UniProt Q9NZQ7), sequence (Q9NZQ7 whole entry): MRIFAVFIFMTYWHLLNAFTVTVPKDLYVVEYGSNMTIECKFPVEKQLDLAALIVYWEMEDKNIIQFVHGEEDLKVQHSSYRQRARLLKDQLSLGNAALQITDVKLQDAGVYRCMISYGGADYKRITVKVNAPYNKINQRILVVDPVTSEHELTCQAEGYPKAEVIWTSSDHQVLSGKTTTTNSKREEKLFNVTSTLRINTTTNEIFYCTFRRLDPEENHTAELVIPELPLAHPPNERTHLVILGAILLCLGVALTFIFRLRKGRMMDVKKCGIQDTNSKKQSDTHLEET

For data set [4], the target named is T1, Programmed cell death protein 1/Programmed cell death 1 ligand 1 (Homo sapiens, UniProt Q15116+Q9NZQ7). Briefly: Inhibition of hPD-1/hPD-L1 immune checkpoint using PD-L1 expressing human aAPCs and PD-1 expressing human Jurkat cells assessed as activation of effector Jurkat T cells at 0.01 to 100 uM incubated for 6 hrs by luciferase reporter gene based immune checkpoint blockade cell-based assay. As to conditions: dose microM 0.01-100, time 6.0 hrs. In a few lines:
as §2
(In general: A reporter such as luciferase makes a cellular process visible.)

The nature of data set [5]: Solubility in water. In kind it is physicochemical. As to conditions: buffer.
Data set [6] is described as follows: Solubility in DMSO. In kind it is physicochemical.
The target in data set [7] is T1, Programmed cell death protein 1/Programmed cell death 1 ligand 1. Described as §1. In a few lines: as §2
The target is the same in data set [8]. Kind of data set: Inhibition of hPD-1/hPD-L1 immune checkpoint using PD-L1 expressing human aAPCs and PD-1 expressing human Jurkat cells assessed as activation of effector Jurkat T cells at 50 uM incubated for 6 hrs by luciferase reporter gene based immune checkpoint blockade cell-based assay relative to control. In a few lines:
as §2

Data set [9] shares this target. Briefly: Inhibition of PD-1/PD-L1 immune checkpoint using PD-L1 expressing human aAPCs and PD-1 expressing human PBMC assessed as increase in PD-1 receptor expression on surface of CD8+ T cells incubated for 48 hrs by flow cytometry. The gist of the method:
(§3)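 PBMCs from healthy donors were isolated by density-gradient centrifugation. They were added at 400 000 cells/well onto preseeded CHO-K1 hPD-L1 aAPCs and cultured 48 h with compound, DMSO or atezolizumab (5 μg/mL). Cells were detached and stained 20 min at room temperature for CD69, CD4, CD8 and PD-1, then analysed by flow cytometry. Values are mean ± SD of three independent experiments with different donors; Student's t test.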
A general note: Flow cytometry measures light scatter and fluorescence of single cells or particles in a stream.

A short description of data set [10]: Binding affinity to Fc-tagged human PD-1 assessed as induction of dissociation of PD-1 N66A mutant/His-and Fc-tagged human PD-L1complex pre-incubated for 30 mins with PDL1 and measured after 1 hr by competitive ELISA.
Another data set has as its system PBMC. Briefly: Effect on CD69 expression in human PBMC. In kind it is functional. In a few lines: as §3
Data set [11] deals with T1, Programmed cell death protein 1/Programmed cell death 1 ligand 1. Briefly: Inhibition of PD-1/PD-L1 immune checkpoint using PD-L1 expressing human aAPCs and PD-1 expressing human PBMC assessed as increase in PD-1 receptor expression on surface of CD4+ T cells incubated for 48 hrs by flow cytometry. In a few lines:
as §3

Data set [12] addresses Programmed cell death 1 ligand 1 (Mus musculus) (UniProt Q9EP73). Briefly: Binding affinity to mouse PD1-L1 (19-134 residues) expressed in Escherichia coli BL21 (DE3) incubated for 1 hr by MST analysis.
In data set [13] the test system is Jurkat. Briefly: Toxicity in human Jurkat cells at >100 uM incubated for 24 hrs. In kind it is cell-based.
The subject of data set [14] is Jurkat. Kind of data set: Toxicity in human Jurkat cells assessed as reduction in cell viability at 40 uM incubated for 24 hrs relative to control. In kind it is cell-based.
Data set [15] is filed under the species Homo sapiens. Briefly: Binding affinity to 15N labelled human PD1 N66A mutant assessed as induction of dissociation of PD-1 N66A mutant/PDL1 complex by w-AIDA-NMR 1D assay.
The species entered for data set [16] is Homo sapiens. Briefly: Binding affinity to 15N labelled human PD1 N66A mutant assessed as induction of dissociation of PD-1 N66A mutant/PDL1 complex by w-AIDA-NMR 2D assay. The gist of the method:
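Uniformly 15N-labelled hPD-1 N66A mutant, expressed in bacteria grown at 28 °C in M9 medium with 15NH4Cl as the sole nitrogen source and induced with 1 mM IPTG. Protein was refolded from inclusion bodies and purified by size-exclusion chromatography in 25 mM sodium phosphate pH 6.4, 100 mM NaCl. 1H–15N signals were followed by SOFAST HMQC.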

T1 sequence (Q15116 whole entry): as the sequence (Q15116 whole entry) above
T1 sequence (Q9NZQ7 whole entry): as the sequence (Q9NZQ7 whole entry) above
Programmed cell death 1 ligand 1 (Mus musculus), sequence (Q9EP73 whole entry, the tested form may be a part): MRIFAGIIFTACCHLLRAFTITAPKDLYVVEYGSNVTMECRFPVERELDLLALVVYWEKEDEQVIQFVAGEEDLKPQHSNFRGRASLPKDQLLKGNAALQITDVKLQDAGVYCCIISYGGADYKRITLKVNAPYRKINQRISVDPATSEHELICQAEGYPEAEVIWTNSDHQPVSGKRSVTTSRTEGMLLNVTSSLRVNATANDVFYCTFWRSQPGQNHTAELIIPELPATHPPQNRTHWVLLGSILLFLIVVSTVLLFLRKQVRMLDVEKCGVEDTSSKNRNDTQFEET
Programmed cell death 1 ligand 1 (Homo sapiens), sequence (Q9NZQ7 whole entry, the tested form may be a part): as the sequence (Q9NZQ7 whole entry) above

Broadly, the IC50 is the concentration that inhibits the measured activity by half. As for `OCc1cccc(-c2ccccc2)c1-c1ccccc1`, the IC50 in data set [1] is more than 100 µM.

For `N#Cc1ccc(-c2cccc(COc3ccc(C=O)cc3Br)c2Br)cc1`, the IC50 in [1] is more than 100 µM.

`O=Cc1ccc(OCc2cccc(-c3ccc4c(c3)OCCO4)c2F)c(Br)c1` came in with an IC50 in data set [1] of more than 100 µM.

On to `O=Cc1ccc(OCc2cccc(-c3ccc4c(c3)OCCO4)c2Br)c(Br)c1`, for which the IC50 in [1] is 35.4 µM.

In [1], `O=C(O)[C@@H]1CCCCN1Cc1ccc(OCc2cccc(-c3cccc(F)c3)c2Br)c(Br)c1` showed an IC50 of 0.0653 µM.

Usually EC50 stands for the concentration at which the effect is half-maximal. As for `N#Cc1cc(COc2cc(OCc3cccc(-c4ccccc4)c3Br)c(Cl)cc2CN2C[C@@H](O)C[C@H]2C(=O)O)ccn1`, the outcome in data set [2] and in [4] was Active. Further, the IC50 in data set [1] worked out at 0.0039 µM. Further, the EC50 in data set [3] amounted to 12.2 µM. Also, the solubility result in data set [5] and in data set [6] was “Insoluble” in each case.

In data set [1], `O=S1(=O)CCN(Cc2ccc(OCc3cccc(-c4cccc(F)c4)c3Br)c(Br)c2)CC1` showed an IC50 of 4.24 µM.

Molecule `N#Cc1cc(COc2cc(OCc3cccc(-c4ccccc4)c3Br)c(Cl)cc2C=O)ccn1` yielded an IC50 in [1] of 29.4 µM. Moreover, in [7], the EC50 was more than 40 µM. In addition, the outcome in data set [4] was Active.

Consider `O=C(O)[C@@H]1CCCCN1Cc1ccc(OCc2cccc(-c3ccccc3)c2Br)cc1`, for which the fold change (FC) in [8] is 2.1. Also, the inhibition result in data set [9] and in data set [11] was “Active” throughout. Besides, the result in [2] and in [4] was Active. Moreover, the results for the IC50 in [1] and in data set [10] were 0.015 µM and 1.47 nM, respectively. Also, the outcome (with PBMC; in data set [12]) was inactive. Also, in [3], the EC50 is 6.6 µM. Moreover, in the data set with Jurkat [13], the Activity result is “Non-Toxic”.

`CC(=O)NCCNCc1ccc(OCc2cccc(-c3cccc(F)c3)c2Br)c(Br)c1` registered an IC50 in [1] of 0.107 µM.

Take `Cc1c(COc2ccc(CN3CCCC[C@H]3C(=O)O)cc2)cccc1-c1ccccc1`: the result in [4] was Active. The result in [12] was inactive.

The molecule `BrCc1cccc(-c2ccc3c(c2)OCCO3)c1Br` returned an IC50 in data set [1] of 64.4 µM.

In the case of `COc1cc(C=O)ccc1OCc1cccc(-c2ccccc2)c1Br`, the IC50 in data set [1] was more than 100 µM.

In the case of `O=S1(=O)CCN(Cc2cccc(OCc3cccc(-c4cccc(F)c4)c3Br)c2)CC1`, the IC50 in data set [1] is 22.3 µM.

Regarding `CC(=O)NCCNCc1ccc(OCc2cccc(-c3ccc4c(c3)OCCO4)c2F)c(Br)c1`, in [1], the IC50 was 0.0227 µM.

On to `O=Cc1ccc(OCc2cccc(-c3ccccc3)c2-c2ccccc2)c(Br)c1`, for which, in [1], the IC50 was more than 100 µM.

The molecule `OCc1cccc(OCc2cccc(-c3cccc(F)c3)c2Br)c1` had an IC50 in data set [1] of more than 100 µM.

Turning to `Cc1c(COc2cc(OCc3cccc(C#N)c3)c(CN3C[C@H](O)C[C@@H]3C(=O)O)cc2Cl)cccc1-c1ccc2c(c1)OCCO2`, in the data set on Jurkat [14], the Activity amounted to 50%. For the same molecule, in data set [12], the result was inactive.

For the molecule `O=C(O)[C@@H]1CCCCN1Cc1ccc(OCc2cccc(-c3ccc4c(c3)OCCO4)c2Br)c(Br)c1`, the IC50 in [1] came to 0.401 µM. In addition, in data set [3], the EC50 was more than 40 µM. In addition, the result in data set [4] was Active.

`O=Cc1ccc(OCc2cccc(-c3cccc(F)c3)c2Br)c(Br)c1`: the 50% inhibitory concentration (IC50) in data set [1] was determined as 55 µM.

The molecule `Cc1cc(C=O)ccc1OCc1cccc(-c2ccccc2)c1Br` gave an IC50 in [1] of 50 µM.

With `OCc1cccc(-c2ccc3c(c2)OCCO3)c1F`, the half-maximal inhibitory concentration (IC50) in [1] was found to be 55.5 µM.

For the molecule `N#Cc1cccc(COc2cc(OCc3cccc(-c4ccccc4)c3Br)c(Cl)cc2C=O)c1`, the IC50 in data set [1] turned out to be 0.552 µM. Also, the EC50 in data set [7] was more than 40 µM. The result in data set [4] was Active.

Turning to `COC(=O)c1ccc(OCc2cccc(-c3ccccc3)c2Br)c(Br)c1`, the IC50 in data set [1] came out at 28.6 µM.

`OCc1cccc(-c2ccccc2)c1F`: the outcome in the data set listed under Homo sapiens [15] and in the data set listed under Homo sapiens [16] was Active. For the same molecule, in data set [1], the IC50 was determined as 55.9 µM.

The molecule `Fc1cccc(-c2cccc(CBr)c2Br)c1` registered an IC50 in [1] of 100 µM.

As for `BrCc1cccc(-c2ccccc2)c1Br`, the result in the data set listed under Homo sapiens [15] and in the data set filed under Homo sapiens [16] was Active. In addition, the IC50 in data set [1] was found to be 50.7 µM.

Molecule `O=Cc1cc(Cl)c(OCc2cccc(-c3ccccc3)c2Br)cc1O` yielded an IC50 in [1] of more than 100 µM.

In [1], `O=C(O)[C@@H]1C[C@H](O)CN1Cc1ccc(OCc2cccc(-c3ccccc3)c2-c2ccccc2)c(Br)c1` showed an IC50 of 29.4 µM.

`CC(=O)NCCNCc1ccc(OCc2cccc(-c3ccc(C#N)cc3)c2Br)c(Br)c1` returned an IC50 in [1] of 5.11 µM.

Molecule `N#Cc1cc(COc2cc(OCc3cccc(-c4ccccc4)c3-c3ccccc3)c(Cl)cc2C=O)ccn1` came in with an IC50 in data set [1] of 23.8 µM. Also, the EC50 in [7] was more than 40 µM. Moreover, the result in data set [4] was Active.

On to `O=Cc1ccc(OCc2cccc(-c3ccccc3)c2Br)c(Br)c1`, for which the IC50 in data set [1] came to 50 µM.

In turn, `N#Cc1ccc(-c2cccc(CBr)c2Br)cc1` came in with an IC50 in data set [1] of 66.3 µM.

`O=Cc1cc(Cl)c(OCc2cccc(-c3ccccc3)c2-c2ccccc2)cc1O`: the IC50 in [1] was more than 100 µM.

In [1], `O=Cc1ccc(OCc2cccc(-c3ccccc3)c2Br)cc1` returned an IC50 of 50 µM.
